# Only some compounds are listed: those with a hit (about 2.5% of all), similar ones and a draw of the others.
# SENP8 block-1: SENP8 protease inhibitors, primary screen, biochemical, luminescence; Sentrin-specific protease 8 (Homo sapiens), Q96LD8; purified SENP8, Z-RLRGG-aminoluciferin cleavage; inhibition, % at 10 µM; hit rate 1.2% among 330,000; AID 2540, 2010; in the data active means inhibition above about 50%
# Target sequence (Q96LD8 whole entry, looked up): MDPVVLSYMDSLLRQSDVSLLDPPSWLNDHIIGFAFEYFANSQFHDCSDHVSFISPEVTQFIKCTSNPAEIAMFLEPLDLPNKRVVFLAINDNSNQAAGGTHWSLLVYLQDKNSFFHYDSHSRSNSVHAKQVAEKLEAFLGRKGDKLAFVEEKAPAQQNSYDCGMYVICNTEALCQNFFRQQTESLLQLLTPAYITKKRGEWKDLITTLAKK
# SENP8 block-2: human SENP8 protease inhibitors, primary screen, biochemical, fluorescence, Nedd8 protein substrate, uHTS; recombinant SENP8; inhibition, % at 20 µM; hit rate 0.64% among 360,000; AID 602440, 2012; in the data active means inhibition mostly above about 40%, no sharp cut-off; inactive means mostly below about 27%
# SENP1 FRET inh: human SENP1 catalytic domain inhibitors, primary screen, biochemical, FRET, uHTS; hit rate 0.21% among 360,000; recombinant SENP1 catalytic domain, CyPet-SUMO1-YPet FRET cleavage; Sentrin-specific protease 1 (Homo sapiens), Q9P0U3; inhibition, % at 10 µM; AID 624204, 2012;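 active means inhibition at least 30% at 10 µM, raw YFP signal under a set limit, fluorescence ratio 0.5 to 1.5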
# Target sequence (Q9P0U3 419-644 limits assumed): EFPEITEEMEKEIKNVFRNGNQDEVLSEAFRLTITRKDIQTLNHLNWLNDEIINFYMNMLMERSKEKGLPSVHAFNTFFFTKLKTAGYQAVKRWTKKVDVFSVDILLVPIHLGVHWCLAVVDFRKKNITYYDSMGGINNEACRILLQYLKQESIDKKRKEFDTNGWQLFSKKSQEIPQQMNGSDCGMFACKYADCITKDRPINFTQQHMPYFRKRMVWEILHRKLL
#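 Test system: hSENP1 catalytic domain, recombinant; Amount: 20 pM final SENP1 enzyme; Medium: Tris pH 8 buffer plus EDTA, NaCl, BME, BSA, NP40, catalase; Schedule: 50 min enzyme reaction, room temperature, light-protected; Technique: FRET fluorescence in CFP and YFP emission channels; Controls: no-enzyme wells low, DMSO-plus-enzyme wells high control.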
# SENP7 block: SENP7 protease inhibitors, primary screen, biochemical, luminescence, uHTS; Sentrin-specific protease 7 (Homo sapiens), Q9BQF6; recombinant SENP7, Z-RLRGG-aminoluciferin luminescence, 40 min; inhibition, % at 5 µM; hit rate 1.5% among 330,000;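 active means inhibition above about 50% at the single test dose, limit read from the data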
# SENP6 inh: SENP6 protease inhibitors, primary screen, biochemical, luminescence, uHTS | Sentrin-specific protease 6 (Homo sapiens), Q9GZR1 | AID 2599, 2010 | Recombinant SENP6 catalytic domain, aminoluciferin luminescence | hit rate 1.8% among 330,000 | inhibition, % at 10 µM;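 active means inhibition above about 50% at the single tested dose, limit read from the data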
# SENP8 conf: SENP8 protease inhibitors, retest, confirmation, biochemical, luminescence, single concentration | shares compounds with SENP7 block | Recombinant SENP8, Z-RLRGG-aminoluciferin luminescence, 60 min | inhibition, % at 12.5 µM | hit rate 40% among 6,200 | AID 488912, 2010;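 active means mean inhibition across replicates above about 50%, limit read from the data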
# SENP6 conf: SENP6 protease inhibitors, confirmation, biochemical, luminescence, single concentration; shares compounds with SENP7 block; recombinant SENP6, Z-RLRGG-aminoluciferin luminescence; inhibition, % at 12.5 µM; hit rate 58% among 6,200; AID 488915, 2010
# SENP7 confirm: SENP7 protease inhibitors, retest, confirmation, biochemical, luminescence, single concentration; shares compounds with SENP7 block; recombinant SENP7, Z-RLRGG-aminoluciferin luminescence, 40 min; inhibition, % at 12.5 µM; hit rate 69% among 6,200; AID 488917, 2010
# Casp3 select: caspase-3 protease inhibitors, confirmation, selectivity assay for SENP inhibitor project, biochemical, single concentration; inhibition, % at 12.5 µM; AID 488918, 2010; purified caspase-3, Z-DEVD-aminoluciferin luminescence, 60 min; hit rate 60% among 6,200; shares compounds with SENP7 block;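 active means mean inhibition above about 50%, limit read from the data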
# Luc interf: counter-screen for SENP inhibitors: luminescence interference | AID 488919 | shares compounds with SENP7 block | Pre-incubated SENP8/Z-RLRGG-aminoluciferin, luciferase luminescence interference | inhibition, % at 12.5 µM | hit rate 39% among 6,200;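 active means mean inhibition above about 50% when retested at one dose, limit read from the data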
# Numbers stand for hits; n = inactive; x = no result shown.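 How the source made its calls, unless noted: active means mean inhibition above about 50% in the one-dose retest (limit read from the data); inactive means the rest.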
SMILES,SENP8 block-1,SENP8 block-2,SENP1 FRET inh,SENP7 block,SENP6 inh,SENP8 conf,SENP6 conf,SENP7 confirm,Casp3 select,Luc interf
Cc1ccc(C(=O)NN=Cc2ccc3c(c2)OCO3)cc1,x,n,n,x,x,x,x,x,x,x
O=C(Nc1ccccc1F)c1c[nH]c(=O)[nH]c1=O,n,n,n,n,51.2,n,n,69.7,75.6,n
CSc1ccc(CN2CCC2(C)C(=O)NCc2cccs2)cc1 (stereo not given),x,n,n,x,x,x,x,x,x,x
Cc1nc2ccc(C(=O)OCc3ccccc3Br)cc2nc1C,n,n,n,56,67,n,n,n,n,n
CCc1ccc(Cn2ncc3c(C(=O)O)cc(C)nc32)cc1,x,n,n,x,x,x,x,x,x,x
CCS/C(N)=N/N=C/c1cc(C)ccc1O,n,n,n,51,71,62,62,87,62,n
COc1ccc2cc3cc(C(=O)N(C)C4CCCCC4)oc3nc2c1,52,n,n,61,60,n,n,n,n,n
CCOC(=O)Cc1csc(SCC(=O)N(CC(C)C)c2c(N)n(Cc3ccccc3)c(=O)[nH]c2=O)n1,n,n,n,n,n,x,x,x,x,x
N=c1oc2ccc(Br)cc2cc1C(=O)NCc1ccccc1,n,n,n,n,n,x,x,x,x,x
Cc1cccc(OCCC(=O)Nc2ccc(C)c(S(=O)(=O)N3CCCCC3)c2)c1,x,n,n,x,x,x,x,x,x,x
O=C1c2ccc(Cl)cc2S(=O)(=O)c2cccc(C(=O)N3CCN(c4ncc(Br)cn4)CC3)c21,n,n,n,n,n,x,x,x,x,x
Nc1cccnc1Sc1ccc(Cl)cc1,n,n,n,n,55,n,n,n,n,n
CCCc1ccc(OC(=O)c2cccs2)cc1,n,n,n,n,n,x,x,x,x,x
Nc1ccc(-c2nc3cc([N+](=O)[O-])ccc3o2)cc1,n,n,n,56,63,n,n,85,54,n
O=C(Nc1ccc(F)cc1)Oc1ccc[nH]c1=O,n,n,n,53,n,n,n,n,n,n
Cc1ccc2c(c1C)C(=O)C(=O)N2,x,n,n,x,x,x,x,x,x,x
CCn1c(SC)nnc1C1CCN(CC(=O)Nc2ccccc2N2CCOCC2)CC1,n,n,n,n,n,x,x,x,x,x
CCC(=O)Nc1nc(C)c(-c2csc(Nc3ccccn3)n2)s1,59,n,n,n,n,52,69,86,n,58
Cc1cc(NC(=O)c2ccc3c(c2)OCO3)ccc1NC(=O)c1ccco1,91.1,n,n,92.0,91.2,n,89.9,100.0,95.6,89.6
c1ccc(COc2ccc(CN3CCN(c4ccccn4)CC3)cc2)cc1,n,n,n,n,54,59,53,72,n,66
COc1ccccc1-c1noc2ncnc(Nc3ccc4c(c3)OCO4)c12,n,n,n,n,n,x,x,x,x,x
CC(=O)OC[C@]12CC[C@H]3[C@@](C)(CC[C@H]4C(C)(C)CCC[C@]34C)[C@@H]1CC(C1=CC(=O)OC1O)O2 (stereo not given in full),x,n,n,x,x,x,x,x,x,x
CCOC(=O)c1c2c3c(cccc3[nH]c1=O)C(=O)c1ccccc1-2,n,n,n,n,n,x,x,x,x,x
Cc1ccsc1C1NC(=O)c2c(sc3c2CCCC3)N1 (stereo not given),n,n,n,54,74,n,68,82,53,n

# Compound activity from PubChem.
